Drawing on ChEMBL document CHEMBL1126145, “Phenyl-substituted analogues of oxotremorine as muscarinic antagonists” (J Med Chem, 1992), this text covers Kd, Tremorolytic dose and Ki for 15 compounds.

The target in experiment [1] is Muscarinic acetylcholine receptor. The experiment in a line: Determination of dissociation constant from antimuscarinic activity on isolated guinea pig ileum. Type of experiment: tissue-based, Cavia porcellus.
The species named for experiment [2] is Mus musculus. The experiment in a line: Antimuscarinic activity on the intact mice.(Dose required to double the dose of oxotremorine inducing a predetermined tremor intensity.). Type of experiment: functional. Put shortly: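 Male Swiss-Webster mice (24-32 g). Antagonist given i.p. at 200 µmol/kg to groups of ≥6 mice; 6 untreated controls. 20 min later, the i.v. oxotremorine ED50 was estimated by the up-and-down method, with intermittent spontaneous (grade 2) tremor as endpoint. Active compounds were tested at two further doses. The dose doubling the oxotremorine ED50 was found by linear regression of ED50 vs antagonist dose (including zero).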

For experiment [3], the target named is Muscarinic acetylcholine receptor. The experiment in a line: Inhibition of [3H]N-methylscopolamine binding to muscarinic acetylcholine receptor of rat cerebral cortex. It is filed as tissue-based. Put shortly: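 Male Sprague-Dawley rat (200-300 g) cortex homogenized in 50 mM Na-K phosphate pH 7.4, spun 30000g, resuspended at 10 mg wet tissue/mL. Incubated with (-)-[3H]NMS 0.3 nM plus competitor for 30 min at 30 °C; filtration assay. IC50 from one-site nonlinear fit, converted to Ki by Cheng-Prusoff. Three experiments, each in triplicate.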

Consider `CC(C#CCN1CCCC1)N1CCCC1=O` (stereo unspecified), for which the Kd (as a rule, the concentration at which binding is half-saturated) in experiment [1] was 0.091 µM. The same compound registered a Tremorolytic dose in experiment [2] of 0.5 µM/kg.

The compound `O=C1C(c2ccccc2)CCN1CC#CCN1CCCC1` (stereo unspecified) registered a Kd in experiment [1] of 11.21 µM. The compound further returned a Tremorolytic dose in experiment [2] of over 200 µM/kg. The Ki (usually a measure of affinity in units of concentration, obtained from inhibition or displacement) in experiment [3] was determined as 6.91 µM.

In experiment [1], `O=C1CC(c2ccccc2)CN1CC#CCN1CCCC1` (stereo unspecified) returned a Kd of 15.22 µM. In experiment [2], this compound gave a Tremorolytic dose of over 200 µM/kg. This compound also showed a Ki in experiment [3] of 5.77 µM.

In experiment [1], `CC(=O)N(CC#CCN1CCCC1)Cc1ccccc1` registered a Kd of 5.89 µM. In experiment [2], this compound had a Tremorolytic dose of 154 µM/kg. In experiment [3], this compound returned a Ki of 1.29 µM.

In experiment [2], `CC(=O)N(C)C(C)C#CCN1CCCC1` (stereo unspecified) had a Tremorolytic dose of 0.6 µM/kg.

Take `CC(C#CCN1CCCC1)N1C(=O)CCC1=O` (stereo unspecified): in experiment [2], the Tremorolytic dose turned out to be 1.2 µM/kg.

In experiment [2], `CC1CCC(=O)N1CC#CCN1CCCC1` (stereo unspecified) returned a Tremorolytic dose of 0.4 µM/kg.

As for `CN1[C@@H]2CC[C@H]1C[C@@H](OC(=O)C(CO)c1ccccc1)C2` (stereo partly specified) [ATROPINE], in experiment [2], the Tremorolytic dose stood at 0.9 µM/kg.

In turn, `CC(=O)N(C)C(C#CCN1CCCC1)c1ccccc1` (stereo unspecified) had a Kd in experiment [1] of 0.62 µM. Also, in experiment [2], the Tremorolytic dose was determined as 17.4 µM/kg. Further, the Ki in experiment [3] amounted to 0.31 µM.

In turn, `O=C1CCC(c2ccccc2)N1CC#CCN1CCCC1` (stereo unspecified) came in with a Kd in experiment [1] of 0.85 µM. In experiment [2], this compound gave a Tremorolytic dose of 55.6 µM/kg. In addition, in experiment [3], the Ki was determined as 0.54 µM.

On to `CN(CC#CCN1CCCC1)C(=O)Cc1ccccc1`, for which the Kd in experiment [1] was 20.5 µM. The compound also returned a Tremorolytic dose in experiment [2] of over 200 µM/kg. The compound further had a Ki in experiment [3] of 5.2 µM.

`O=C1CCCN1C(C#CCN1CCCC1)c1ccccc1` (stereo unspecified) gave a Kd in experiment [1] of 0.2 µM. Further, the Tremorolytic dose in experiment [2] is 8.93 µM/kg. Also, the Ki in experiment [3] is 0.11 µM.

Regarding `CN(C(=O)C(F)(F)F)C(C#CCN1CCCC1)c1ccccc1` (stereo unspecified), in experiment [1], the Kd was determined as 0.5 µM. In experiment [2], this compound had a Tremorolytic dose of 26.5 µM/kg. Also, the Ki in experiment [3] was 0.23 µM.

In the case of `O=C1CCC(=O)N1C(C#CCN1CCCC1)c1ccccc1` (stereo unspecified), in experiment [1], the Kd came out at 0.1 µM. In addition, the Tremorolytic dose in experiment [2] was 7.29 µM/kg. Moreover, the Ki in experiment [3] is 0.12 µM.

`O=C1CCCN1CC#CCN1CCC(c2ccccc2)C1` (stereo unspecified): the Kd in experiment [1] is 8.1 µM. In experiment [2], this compound had a Tremorolytic dose of 122 µM/kg. This compound also displayed a Ki in experiment [3] of 2.4 µM.
